In ChEMBL document CHEMBL4270576, “Discovery of a benzenesulfonamide-based dual inhibitor of microsomal prostaglandin E2 synthase-1 and 5-lipoxygenase that favorably modulates lipid mediator biosynthesis in inflammation” (Eur J Med Chem, 2018):
The source made the active and inactive calls. No cut-off for these calls is given here.

Tests used:
[1] = molecular target: Cyclooxygenase (Homo sapiens, UniProt P35354+P23219); test: Modulation of COX1/2-mediated 11-HETE level in human M2 macrophages derived from IL4-polarized human monocyte derived macrophages at 3 uM preincubated for 15 mins followed by Escherichia coli (O6:K2:H1) challenge for 90 mins by LC-MS/MS analysis; type: ADME; conditions: 1.5 h
Outline: (§1)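 Monocytes differentiated 6 days with M-CSF (20 ng/ml), then polarized 48 h with IL-4 20 ng/ml (M2). Cells (2 × 10^6) in PBS/1 mM CaCl2 pre-incubated 15 min at 37 °C with 3 µM compound or 0.1% DMSO, then challenged with E. coli O6:K2:H1 (1:50) for 90 min. Lipid mediators extracted by SPE with deuterated internal standards and quantified by UPLC-MS/MS as % of vehicle.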

[2] = molecular target: T1, Polyunsaturated fatty acid 5-lipoxygenase (Homo sapiens) (UniProt P09917); test: Inhibition of 5-LO in human M1 macrophages derived from LPS/IFNgamma-polarized human monocyte derived macrophages assessed as effect on 5,6-diHETE level at 3 uM preincubated for 15 mins followed by Escherichia coli (O6:K2:H1) challenge for 90 mins by LC-MS/MS analysis; parameters: scale not given: the % may be the effect or the level left
T1 sequence (whole entry): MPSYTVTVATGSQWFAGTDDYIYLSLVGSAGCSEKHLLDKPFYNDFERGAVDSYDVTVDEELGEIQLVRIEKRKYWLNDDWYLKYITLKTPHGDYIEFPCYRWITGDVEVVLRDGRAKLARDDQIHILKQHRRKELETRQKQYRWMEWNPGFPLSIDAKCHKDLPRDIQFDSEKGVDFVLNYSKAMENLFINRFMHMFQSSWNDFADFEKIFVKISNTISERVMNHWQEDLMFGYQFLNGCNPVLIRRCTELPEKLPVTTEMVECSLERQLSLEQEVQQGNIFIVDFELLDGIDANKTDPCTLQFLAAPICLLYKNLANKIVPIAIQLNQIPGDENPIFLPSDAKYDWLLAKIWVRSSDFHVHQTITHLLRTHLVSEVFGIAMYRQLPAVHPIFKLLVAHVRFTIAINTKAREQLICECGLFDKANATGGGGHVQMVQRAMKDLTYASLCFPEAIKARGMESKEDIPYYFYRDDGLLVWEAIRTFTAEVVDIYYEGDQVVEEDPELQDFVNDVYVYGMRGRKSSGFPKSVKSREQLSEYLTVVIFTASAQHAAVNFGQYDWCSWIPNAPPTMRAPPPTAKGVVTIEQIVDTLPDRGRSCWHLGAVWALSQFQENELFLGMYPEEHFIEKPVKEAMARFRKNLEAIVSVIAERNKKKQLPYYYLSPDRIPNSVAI
Outline: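 Monocytes differentiated 6 days with GM-CSF (20 ng/ml) in RPMI/10% FCS, then polarized 48 h with LPS 100 ng/ml plus IFN-γ 20 ng/ml (M1). Cells (2 × 10^6) in PBS with 1 mM CaCl2 pre-incubated 15 min at 37 °C with 3 µM compound or 0.1% DMSO, then E. coli O6:K2:H1 (1:50) for 90 min. Methanol with deuterated standards added; SPE; UPLC-MS/MS; expressed as % of vehicle.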

[3] = molecular target: T2, Polyunsaturated fatty acid lipoxygenase ALOX12 (Homo sapiens) (UniProt P18054); test: Modulation of 12-LO-mediated 12-HETE level in human M2 macrophages derived from IL4-polarized human monocyte derived macrophages at 3 uM preincubated for 15 mins followed by Escherichia coli (O6:K2:H1) challenge for 90 mins by LC-MS/MS analysis; outline: as §1
T2 sequence (whole entry): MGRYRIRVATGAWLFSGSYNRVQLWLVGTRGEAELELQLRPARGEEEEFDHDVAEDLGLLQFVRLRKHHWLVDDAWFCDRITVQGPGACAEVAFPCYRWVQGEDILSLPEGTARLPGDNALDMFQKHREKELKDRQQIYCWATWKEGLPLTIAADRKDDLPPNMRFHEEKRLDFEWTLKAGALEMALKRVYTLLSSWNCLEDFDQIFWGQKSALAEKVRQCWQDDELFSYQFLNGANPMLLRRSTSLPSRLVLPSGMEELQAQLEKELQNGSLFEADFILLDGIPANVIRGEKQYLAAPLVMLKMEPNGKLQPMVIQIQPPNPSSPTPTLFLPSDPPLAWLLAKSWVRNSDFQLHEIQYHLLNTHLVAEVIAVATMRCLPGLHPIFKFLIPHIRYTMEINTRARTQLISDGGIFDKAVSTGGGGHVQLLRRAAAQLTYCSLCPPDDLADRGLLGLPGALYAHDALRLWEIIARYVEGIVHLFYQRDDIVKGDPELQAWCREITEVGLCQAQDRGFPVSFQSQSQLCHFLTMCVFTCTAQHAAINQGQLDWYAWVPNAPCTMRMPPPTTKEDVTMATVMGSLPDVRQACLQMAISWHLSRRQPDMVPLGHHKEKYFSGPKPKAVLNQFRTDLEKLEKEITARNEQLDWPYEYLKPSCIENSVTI

[4] = molecular target: T3, Leukotriene C4 synthase (Homo sapiens, UniProt Q16873); test: Inhibition of LTC4 synthase (unknown origin)
T3 sequence (Q16873 whole entry): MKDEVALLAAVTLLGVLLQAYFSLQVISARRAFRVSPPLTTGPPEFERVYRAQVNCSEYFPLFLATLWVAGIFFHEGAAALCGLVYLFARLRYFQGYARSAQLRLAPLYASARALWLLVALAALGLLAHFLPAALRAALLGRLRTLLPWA

[5] = species: Homo sapiens; test: Modulation of LO-mediated PD1 level in human M2 macrophages derived from IL4-polarized human monocyte derived macrophages at 3 uM preincubated for 15 mins followed by Escherichia coli (O6:K2:H1) challenge for 90 mins by LC-MS/MS analysis; outline: as §1
[6] = test system: Mus musculus; test: Antiinflammatory activity in zymosan induced CD-1 mouse model of inflammation assessed as reduction in leukocyte recruitment in air pouch at 10 mg/kg, ip preincubated for 30 mins followed by zymosan challenge and measured after 4 hrs by trypan blue staining-based burker's chamber method; type: functional, organism-based
Outline: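 Air pouch formed by s.c. injection of 2.5 mL sterile air in CD-1 mice; on day 6, 10 mg/kg i.p. (2% DMSO/saline) given 30 min before 1 ml 1% w/v zymosan into the pouch. After 4 h, exudate collected with 1 ml saline and centrifuged; leukocytes counted in Burker chamber; LTB4 in supernatant by ELISA (ng/mL). n=6 mice per group.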

[7] = molecular target: T2, Polyunsaturated fatty acid lipoxygenase ALOX12 (Homo sapiens); test: Modulation of 12-LO-mediated 14-HDHA level in human M2 macrophages derived from IL4-polarized human monocyte derived macrophages at 3 uM preincubated for 15 mins followed by Escherichia coli (O6:K2:H1) challenge for 90 mins by LC-MS/MS analysis; outline: as §1

Work on `O=C(O)c1ccc(N(Cc2cccc(OCc3ccccc3)c2)S(=O)(=O)c2ccc(-c3ccccc3)cc2)cc1` yielded an Activity [1] of 106%, an Activity [2] of 13% and an Activity [3] of 151%. The IC50 [4] was 1800 nM, the Activity [5] was 110% and the Activity [6] was “Active”. For the same compound, the Activity [7] was 125%.
